Measurements from ChEMBL document CHEMBL1255300, “Pharmacodynamics of the antibacterial effect and emergence of resistance to tomopenem, formerly RO4908463/CS-023, in an in vitro pharmacokinetic model of Staphylococcus aureus infection” (Antimicrob Agents Chemother, 2008).
The source made the active and inactive calls. The calls are words filed in the database; no cut-off is given here.

Tests used:
Staphylococcus aureus [1] = assay: Antibacterial activity against methicillin-resistant Staphylococcus aureus 33827 infected in in vitro pharmacokinetic model assessed as time required to 99% killing at 750 mg, iv every 8 hrs using 10^8 CFU/ml inoculum; type: functional
Outline: (§1)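 Single-compartment dilutional in vitro PK model, 10% Mueller-Hinton broth, 37°C, stirred, dilution 132 ml/h. […] Inoculum 10^6 CFU/ml (added 45 min pre-dose) or 10^8 CFU/ml (run overnight). Viable counts by spiral plating, beta-lactamase neutralization, detection limit 10^2 CFU/ml. At least triplicate.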

Staphylococcus aureus [2] = assay: Antibacterial activity against methicillin-resistant Staphylococcus aureus 33827 infected in in vitro pharmacokinetic model assessed as time required to 99% killing at 1500 mg, iv every 8 hrs using 10^8 CFU/ml inoculum; type: functional; outline: as §1
Staphylococcus aureus [3] = assay: Antibacterial activity against methicillin-resistant Staphylococcus aureus 33815 infected in in vitro pharmacokinetic model assessed as time required to 99% killing at 1500 mg, iv every 8 hrs using 10^8 CFU/ml inoculum; type: functional
Outline: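 T99 and T99.9 were taken as the times for the count to fall 99% or 99.9% from time 0, using serial viable counts over 48 h. Inoculum was 10^8 CFU/ml, grown overnight in the model before dosing.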

Staphylococcus aureus [4] = assay: AUBKC (0 to 24 hrs) in methicillin-resistant Staphylococcus aureus 33921 infected in in vitro pharmacokinetic model at 1500 mg, iv every 8 hrs using 10^6 CFU/ml inoculum; type: functional
Outline: (§2)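 Single-compartment dilutional in vitro PK model at 37°C in 10% Mueller-Hinton broth, stirred, flow 132 ml/h. […] Inoculum 10^6 CFU/ml added 45 min before dosing, or 10^8 CFU/ml run overnight. Viable counts with β-lactamase neutralisation. AUBKC by log-linear trapezoidal rule, at least triplicate.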

Staphylococcus aureus [5] = assay: AUBKC (0 to 48 hrs) in methicillin-resistant Staphylococcus aureus 33827 infected in in vitro pharmacokinetic model at 1500 mg, iv every 8 hrs using 10^6 CFU/ml inoculum; type: functional; outline: as §2
Staphylococcus aureus [6] = assay: Antibacterial activity against methicillin-resistant Staphylococcus aureus 33922 infected in in vitro pharmacokinetic model assessed as reduction in viable count at 750 mg, iv every 8 hrs measured after 36 hrs using 10^8 CFU/ml inoculum; type: functional
Staphylococcus aureus [7] = assay: Antibacterial activity against methicillin-resistant Staphylococcus aureus 33827 assessed as viable count at 2 times of MIC after 24 hrs using 10^6 CFU/ml inoculum; type: functional, organism-based
Staphylococcus aureus [8] = assay: T>MIC in methicillin-resistant Staphylococcus aureus 33815 infected in vitro pharmacokinetic model at 1500 mg, iv every 8 hrs; type: functional
Staphylococcus aureus [9] = assay: Antibacterial activity against methicillin-resistant Staphylococcus aureus 33921 infected in in vitro pharmacokinetic model assessed as reduction in viable count at 750 mg, iv every 8 hrs measured after 36 hrs using 10^6 CFU/ml inoculum; type: functional
Staphylococcus aureus [10] = assay: Antibacterial activity against methicillin-resistant Staphylococcus aureus 33922 infected in in vitro pharmacokinetic model assessed as reduction in viable count at 750 mg, iv every 8 hrs measured after 48 hrs using 10^6 CFU/ml inoculum; type: functional
Staphylococcus aureus [11] = assay: T>MIC for 4-log drop in count in methicillin-resistant Staphylococcus aureus 33827 in in vitro pharmacokinetic model after 24 hrs using 10^6 CFU/ml inoculum; type: functional
Staphylococcus aureus [12] = assay: T>MIC for 4-log drop in count in methicillin-resistant Staphylococcus aureus 33820 in in vitro pharmacokinetic model after 24 hrs using 10^6 CFU/ml inoculum; type: functional
Staphylococcus aureus [13] = assay: T>MIC for 3-log drop in count in methicillin-resistant Staphylococcus aureus 33827 in in vitro pharmacokinetic model after 24 hrs using 10^8 CFU/ml inoculum; type: functional
Staphylococcus aureus [14] = assay: Antibacterial activity against methicillin-sensitive Staphylococcus aureus 5956 infected in in vitro pharmacokinetic model assessed as reduction in viable count at 1500 mg, iv every 8 hrs measured after 12 hrs using 10^6 CFU/ml inoculum; type: functional
Staphylococcus aureus [15] = assay: Antibacterial activity against methicillin-resistant Staphylococcus aureus 33921 infected in in vitro pharmacokinetic model assessed as reduction in viable count at 1500 mg, iv every 8 hrs measured after 36 hrs using 10^6 CFU/ml inoculum; type: functional; outline: as §1
Staphylococcus aureus [16] = assay: Antibacterial activity against methicillin-resistant Staphylococcus aureus 33820 infected in in vitro pharmacokinetic model assessed as reduction in viable count at 1500 mg, iv every 8 hrs measured after 48 hrs using 10^6 CFU/ml inoculum; type: functional
Outline: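 Single-compartment dilutional in vitro PK model, 37°C, stirred, in 10% Mueller-Hinton broth. […] Inoculum 10^6 CFU/ml from a 24-h plate culture was added 45 min before dosing. Viable counts by spiral plating on nutrient agar with β-lactamase neutralization. Log change was taken from time 0; detection limit 10^2 CFU/ml; at least triplicate.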

## C[C@@H](O)[C@H]1C(=O)N2C(C(=O)O)=C(S[C@H]3C[C@@H](C(=O)N4CC[C@H](NC(=O)CNC(=N)N)C4)N(C)C3)[C@H](C)[C@H]12 [TOMOPENEM]
Staphylococcus aureus [1]
  Time: 12 h
Staphylococcus aureus [2]
  Time: 12 h
Staphylococcus aureus [3]
  Time: 16 h
Staphylococcus aureus [4]
  AUBC: 32.9 log10CFU/ml.hr
Staphylococcus aureus [5]
  AUBC: 35.5 log10CFU/ml.hr
Staphylococcus aureus [6]
  log10CFU/ml: 5.5
Staphylococcus aureus [7]
  Activity: inactive
Staphylococcus aureus [8]
  fT>MIC: 98%
Staphylococcus aureus [9]
  log10CFU/ml: 3.9
Staphylococcus aureus [10]
  log10CFU/ml: 3.9
Staphylococcus aureus [11]
  fT>MIC: 61%
Staphylococcus aureus [12]
  fT>MIC: 36.2%
Staphylococcus aureus [13]
  fT>MIC: 59.3%
Staphylococcus aureus [14]
  log10CFU/ml: 4.4
Staphylococcus aureus [15]
  log10CFU/ml: 4.2
Staphylococcus aureus [16]
  log10CFU/ml: 4.2
